Fewer inactive variants are shown than the library holds.
B1: tRNA (parent)
chain: GUUCCGUUGGCGUAAUGGUAACGCGUCUCCCUCCUAAGGAGAAGACUGCGGGUUCGAGUCCCGUACGGAACG

Variants of: B1
Experiment: yeast fitness relative to wild type (ratio to wild type); higher = fitter; tRNA-Arg(CCU), competitive growth, 37 C, YPD
How it was run: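 A pool of Saccharomyces cerevisiae strains, each with a tRNA-Arg(CCU) gene variant at the native genomic locus, was competed in YPD at 37°C for 24 hours across six parallel replicates. The variants had been chemically synthesised at a 3% per-site mutation rate over 69 sites, and gene amplicons before and after competition were read by 100-nucleotide paired-end sequencing. Darwinian fitness relative to wild type rested on changes in genotype frequencies. Genotypes required ≥ 100 starting reads, and estimates < 0.5 were set to 0.5.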

| Variant | yeast fitness |
| --- | --- |
| GUUCCGUUGGCGAACUGGUAACGCGUCUCCCUCCUAAGGAGAAGGCUGCGGGUUUGAGUCGCGUACGGAACG [U13A A15C A45G C55U C61G] | ≤ 0.5 |
| GUUCCGUUGGCGAAAUGGUGACGCGUCUCCCUCCUAAGGAAAAGACUGCGCGUUCGAGUCCCGUACGGAACG [U13A A20G G41A G51C] | 0.532 |
| GUUCCGUUGGCGACAUGAUAACGCGUCUCCCUCCUAAGGAGAAAACUGCGGGUUCGAGUCCCGUAGGGAACG [U13A A14C G18A G44A C66G] | ≤ 0.5 |
| GUUCCGUUGGCGAACUGGUAACGCGUCUCCCUGCUAAGGAGAAGACUGCGGAUUCGAGUCCCGUACGGAACG [U13A A15C C33G G52A] | ≤ 0.5 |
| GUUCCGUUGGCGAAUUCGUAACGCGUCUCCCUCCUAAGGAGAAGACUGCGGGUUCGAGUCACGUACGGAACG [U13A A15U G17C C61A] | ≤ 0.5 |
| GUUCCGUUGGCGAAAUGGUCACGCGUCUCCCUCCUAAGGAGAAGAUUGCGGGUUCGAGUCCCGUACGGAACG [U13A A20C C46U] | 0.844 |
| GUUCCGUUGGCGAUAUGGUAAGGCGUCUCCCUCCUAGGGAGAAGACUGCGGGUUCGAGUCCCGUACGGAACG [U13A A14U C22G A37G] | 0.631 |
| GUUCCGUUGGCGAUAUGGUUACGCGUCUCCCUCCUAAGGAGAAGACUGCGGGUUCGAGUCCCGUACGGAACG [U13A A14U A20U] | 0.835 |
| GUUCCGUUGGCGAACUGGUAACGCGUCUCCCUGCUAAGGAGAAGACUGUGGGUUCGAGUCCCGAACGGAACG [U13A A15C C33G C49U U64A] | ≤ 0.5 |
| GUUCCGUUGGCGAAGUGGUAACGCGUCUCCGUCCUAAGGAGAAGACUGCGGGUUCGACUCCCGUACGGAACG [U13A A15G C31G G58C] | ≤ 0.5 |
| GUUCCGUUGGCUUAAUGGUAACGCGUCUCCCUCCUAAGGAGAACACUGCGGGUUCGAGUCCCGUACGGAACG [G12U G44C] | 0.766 |
| GUUCCGUUGGCGAAGUGGUAACGCGUGUCCCUCCUAAGGAGAAGACUGCGGGUUCGAGUCCCGUACGGAACG [U13A A15G C27G] | ≤ 0.5 |
| GUUCCGUUGGCGAAGUGGUAACGCGUUUCCCUCCUAAGGAGAAGACUGCGGGUUCGAGUCCCGUACGGAACG [U13A A15G C27U] | 0.601 |
| GUUCCGUUGGCGAACUGGUAACGCGUCUCCCUGCUAAGGAGAAGACUGUGGGUUCGAGUCUCGUACGGAACG [U13A A15C C33G C49U C61U] | 0.574 |
| GUUCCGUUGGCGAAGUGGUAACGCGUCUCCCUCCUAAGGAGAAGACUGCGGGUUCGAGUCCCGUACGGAACG [U13A A15G] | 0.932 |
| GUUCCGUUGGCGAGAUGGUAACGCGUCUCGCUCCUAAGGAGAAGACUGCGGGUUCGAGUCCCGUACGGAACG [U13A A14G C30G] | ≤ 0.5 |
| GUUCCGUUGGCGAGAUGGUAACGCGUCUCCCUCCUACGGAGAAGACUGCCCGUUCGAGUCCCGUACGGAACG [U13A A14G A37C G50C G51C] | 0.566 |
| GUUCCGUUGGCGAAAUGGUUACGCGUUUCCCUCCUAAGGAGGAGACUGCGGGUUCGAGUCCCGUACGGAACG [U13A A20U C27U A42G] | ≤ 0.5 |
| GUUCCGUUGGCGAAGUGGUAACGCGUCUCCCUCCUAAGGAGAAGACUACGGGUUCGAGUCCCGUGCGGAACG [U13A A15G G48A A65G] | 0.581 |

| Variant | yeast fitness |
| --- | --- |
| GUUCCGUUGGCUUAAUGGUAACGCGUCUCCCUCCUGAGGAGAAGACUGCGGGUUCGAGUCCCAUACGGUACG [G12U A36G G63A A69U] | 0.604 |
| GUUCCGUUGGCGAAUAGGUAACGCGUCUCCCUCCUUAGGAGAACACUGCGGGUUCAAGUCCCGUACGGAACG [U13A A15U U16A A36U G44C G56A] | ≤ 0.5 |
| GUUCCGUUGGCGAUAUGGUAAGGCGUCUCCCUCCUAAGGAGAAGUCUGCGGGUUCGAGUCCCGUACGGAACG [U13A A14U C22G A45U] | 0.507 |
| GUUCCGUUGGCGAAGUGGUAACGCGUCUCCCUCCUAAGGAGAAGACUGCGGGUUCGAGUCUCGUACGGAACG [U13A A15G C61U] | 0.564 |
| GUUCCGUUGGCGAAAUGGUGACGCGUCUCCCUCCUCAGGACAAGACUGCGGGUUCGAGUCUCGUACGGAACG [U13A A20G A36C G41C C61U] | 0.62 |
| GUUCCGUUGGCGAAAUGGUCAGGCGUCUCCCUCCUAAGGAGAAGACUGCGGGUUCGAGUCCCGUACGGAACG [U13A A20C C22G] | ≤ 0.5 |
| GUUCCGUUGGCGAAAUGGUCACGCGUCUCCCUACUAAGAAGAAGACUGCGGGUUCGAGUCCCGUACGGAACG [U13A A20C C33A G39A] | ≤ 0.5 |
| GUUCCGUUGGCUUAAUGGUAACGCGUCUCCCUCCUAGGGAGAAGACUGCGGGUUCGAGUCCCGUAUGGAACG [G12U A37G C66U] | 0.614 |
| GUUCCGUUGGCGAAGUGGUAACGCGUCUACCUCCUAAGGAGAAGACUGCGGGUUCGAGUCGCGUACGGAACG [U13A A15G C29A C61G] | ≤ 0.5 |
| GUUCCGUUGGCGAAAUGGUGACGUGUCUCCCUCCCAAGGAGAAGACUGCGGGUUCGACUCCCGUACGGAACG [U13A A20G C24U U35C G58C] | 0.632 |
| GUUCCGUUGGCGACAUGGUAAAGCGUCUCCCUCCUAAGGAGAAGACUCCGGGUUCGAGUCCCGUACGGAACG [U13A A14C C22A G48C] | 0.546 |
| GUUCCGUUGGCGAAGUGGUACGGCGUCUCGCUCCUAUGGAGAAGACUGCGGGUUCGAGUCCCGUACGGAACG [U13A A15G A21C C22G C30G A37U] | 0.636 |
| GUUCCGUUGGCGACAUGGUAAAGCGUCUCCCUCCUAAGGAGAAGACUCCGGGUUCGAGUCCCGUACUGAACG [U13A A14C C22A G48C G67U] | ≤ 0.5 |
| GUUCCGUUGGCGAAAUGGUGGCGCGUCUCCCUCCUAAGGAGAAGACUGCGGGUUCGAGUCCCGUCCGGAACG [U13A A20G A21G A65C] | ≤ 0.5 |
| GUUCCGUUGGCGAGAUGGUAACGCGUCUCCCUCCUAAGGAGAAGACUGCGGGUUCGAGUCCCGUACGGAACG [U13A A14G] | 0.843 |
| GUUCCGUUGGCGAUAUGGUAACGCGUCUCCCUCCUAAGGCGAAGACUGCGGGUUCGAGUCCCGUACGGAACG [U13A A14U A40C] | 0.556 |
| GUUCCGUUGGCUUAAUGGUAACGAGUCUCCCUCCUAAGGAGAAAACUGCGGGUUCGAGUCCCGUUCGGAACG [G12U C24A G44A A65U] | ≤ 0.5 |
| GUUCCGUUGGCGAAAUGGUUACGUGUCUCCCUCCUAGGGAGAAGACUGCGGGUUCGAGGCCCGUACGGAACG [U13A A20U C24U A37G U59G] | ≤ 0.5 |
| GUUCCGUUGGCGAAAUGGUCACGCGUCUCCCUCCUAAGGAGAAGAUUGCGGGUUCGAGUCCCGUACGGAUCG [U13A A20C C46U A70U] | 0.589 |

— the RNAGym collection of RNA variant scans (doi:10.1126/science.aae0568)
